Screens: PubChem BioAssay, several laboratories
A selection: hits, their analogues and other compounds. The true share with any hit is near 3.8%.
HCV NS3 hel inh – inhibitors of Hepatitis C virus NS3 helicase | NS3 helicase DNA unwinding, Cy5 molecular beacon fluorescence | inhibition, % at 10.9 µM | hit rate 0.56% among 290,000 | AID 1800;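 active = inhibition above the mean of all tested compounds plus 3 SD, set per campaign, cut at about 35% in these data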;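 also: 0% = DMSO wells and 100% = thioflavine S control wells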
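System: NS3 helicase fragment of HCV / Schedule: 1 h at 25 °C / Control set: DMSO alone as 0% and 110 µM thioflavine S as 100% / Reagent: Cy5/quencher beacon DNA duplex and ATP to start / Technique: Cy5 fluorescence / Replication: singlicate / Evaluation: % inhibition of end-to-start signal ratio versus controls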
HSF-1 act – increases HSF-1 driven luciferase reporter signal. NIH3T3-HGL HSF-1 luciferase reporter, MG132, 8 h; 100% = twice DMSO control signal. activation, % at 9 µM. hit rate 1.7% among 300,000;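 active = mean replicate activation of at least 50% with a set share of replicates each reaching 50%; inconclusive = only one of those two conditions met; inactive = mean below 50% and too few replicates reaching it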;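 also: 0% = median of the neutral control wells and 100% = twice that signal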
HSF1 inhib – HSF1 inhibition; NIH3T3-HGL HSE-luciferase, MG132-induced, luminescence 8 h; hits give low values; activity change, negative = inhibition, % at 7.5 µM (by protocol); hit rate 0.77% among 300,000; AID 2098;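 active = more than half of replicate wells show activity change below -50%, luminescence cut by over half; inconclusive = some wells, but at most half, below -50%; inactive = no replicate well below -50%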;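 also: luciferase reports HSF-1 transcriptional activity via heat shock element; 0% = median of DMSO wells and -100% = zero luminescence signal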
Hep lipid drop – modulators of hepatic lipid droplet formation; AML12 mouse hepatocytes, oleate lipid droplets, BODIPY imaging; inhibition, % at 6.5 µM; hit rate 0.4% among 240,000;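 active = lipid droplet intensity inhibited by at least 50%, with more than 500 cells counted; inconclusive = wells with under 300 cells, treated as cytotoxic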
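Material – mouse AML12 hepatocyte cell line, fixed after treatment · Compound dosing – one dose, 6.5 µM compound · Times – compound with oleate, overnight · Measured by – Image-based BODIPY and DAPI two-channel analysis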
HSP90 inh – inhibitors of HSP90 luciferase refolding in rabbit reticulocyte lysate; inhibition, % at 5.6 µM; luciferase refolding luminescence, 3 h; AID 1789; hit rate 0.91% among 290,000;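 active = inhibition above the screen-wide mean plus 3 SD, computed separately per campaign, cut at about 16% in these data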;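 also: 0% = DMSO wells and 100% = 60 µM geldanamycin wells; inhibitors lower the luminescence because luciferase stays unfolded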
HSP90 confirm – HSP90 inhibition, confirmation assay | rabbit reticulocyte lysate, luciferase refolding luminescence, 3 h | shares compounds with HSP90 inh | inhibition, % at 5.9 µM | hit rate 64% among 2,300 | AID 1846; in the data active = inhibition above about 18%;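 also: 0% = vehicle wells and 100% = reference inhibitor wells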
luciferase ctr – counter-screen for HSP90 inhibitors: inhibitors of firefly luciferase. inhibition, % at 5.9 µM. hit rate 48% among 2,300. purified native firefly luciferase, luminescence. AID 1847. shares compounds with HSP90 inh;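 active = inhibition above the mean inhibition of all tested sample wells plus 3 SD, cut at about 10% in these data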;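 also: 0% = DMSO with luciferase and 100% = wells lacking luciferase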
Target sequence (P08659 whole entry, looked up): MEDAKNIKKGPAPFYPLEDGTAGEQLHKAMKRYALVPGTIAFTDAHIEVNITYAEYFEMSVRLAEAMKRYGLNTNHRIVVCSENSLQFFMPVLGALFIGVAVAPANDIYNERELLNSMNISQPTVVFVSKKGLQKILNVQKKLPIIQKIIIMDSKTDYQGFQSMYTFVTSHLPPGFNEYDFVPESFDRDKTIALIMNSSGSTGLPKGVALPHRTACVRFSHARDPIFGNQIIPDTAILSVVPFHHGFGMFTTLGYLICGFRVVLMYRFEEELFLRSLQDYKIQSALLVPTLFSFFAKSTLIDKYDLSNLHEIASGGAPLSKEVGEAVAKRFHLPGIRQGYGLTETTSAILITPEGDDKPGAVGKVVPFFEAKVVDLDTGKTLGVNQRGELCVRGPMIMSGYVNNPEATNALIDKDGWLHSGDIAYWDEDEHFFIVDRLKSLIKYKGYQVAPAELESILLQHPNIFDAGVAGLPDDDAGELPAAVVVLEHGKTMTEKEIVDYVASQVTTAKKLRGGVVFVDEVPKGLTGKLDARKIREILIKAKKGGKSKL
Starred values were filed as active, the others as inactive.

How did O=C(O)c1cc(N/N=C/C=C/c2ccccc2)ccc1Cl do in these assays?
HCV NS3 hel inh: 30.9; HSF-1 act: 9.8; HSF1 inhib: 5.2; Hep lipid drop: -1.4; HSP90 inh: 27.2*; HSP90 confirm: 36.7*; luciferase ctr: -7.6

Results for O=C(CSc1nc2ccccc2c(=O)n1NC(=O)c1ccccc1)c1ccccc1 ?
HCV NS3 hel inh: -9.1; HSF-1 act: -20.6; HSF1 inhib: 1.1; HSP90 inh: 36.5*; HSP90 confirm: 9.6; luciferase ctr: -2.5

How did CC1CCN(C(=O)c2cc(-c3ccc4c(c3)OCO4)on2)CC1 do in these assays?
HCV NS3 hel inh: -10.8; HSF-1 act: 30.7; HSF1 inhib: 7.6; Hep lipid drop: -10.4; HSP90 inh: 20.3*; HSP90 confirm: 39.1*; luciferase ctr: 28.2*

Results for COc1ccc(C(=O)c2coc3ccc(O)c(CN4CCCCC4)c23)cc1 ?
HCV NS3 hel inh: -5.1; HSF-1 act: -0.8; HSF1 inhib: 0.9; Hep lipid drop: -12.1; HSP90 inh: 47.1*; HSP90 confirm: -0.8; luciferase ctr: -10.5

How did COCCNC(=O)C(=O)NCCN1CCOCC1 do in these assays?
HCV NS3 hel inh: -0.2; HSF-1 act: -3.9; HSF1 inhib: -3.8; Hep lipid drop: -10.1; HSP90 inh: -0.5

How did O=C(Nc1ccc(Cl)cc1)Nc1ccccc1C(=O)O do in these assays?
HCV NS3 hel inh: 14.4; HSF-1 act: 54.0*; HSF1 inhib: 24.5; Hep lipid drop: -6.9; HSP90 inh: 26.6*; HSP90 confirm: 45.5*; luciferase ctr: 43.0*

How did Cn1cnc(S(=O)(=O)NC2CCN(Cc3ccccc3)CC2)c1 do in these assays?
HCV NS3 hel inh: 11.6; HSF-1 act: -8.5; HSF1 inhib: -2.5; Hep lipid drop: -2.5; HSP90 inh: -0.3

How did CC(=O)n1cc(Nc2ccccc2C(=O)O)c2ccccc21 do in these assays?
HCV NS3 hel inh: 1.6; HSF-1 act: 2.8; HSF1 inhib: -7.3; HSP90 inh: 7.8

What do the screens show for `O=C(OCC(F)(F)F)c1cccc(COc2ccc3ccccc3c2)c1`?
HCV NS3 hel inh: 5.4; HSF-1 act: -65.6; HSF1 inhib: -62.1*; Hep lipid drop: 1.8; HSP90 inh: 25.5*; HSP90 confirm: 93.0*; luciferase ctr: 22.0*

Results for CN(C)S(=O)(=O)c1cc(NC2CC(=O)N(c3ccc(F)cc3)C2=O)ccc1Cl (centres undefined) ?
HCV NS3 hel inh: 15.1; HSF-1 act: 5.6; HSF1 inhib: 1.4; Hep lipid drop: -3.5; HSP90 inh: -3.0

How did CCOC(=O)CNC(=O)c1ccc(OCC(F)(F)F)cc1 do in these assays?
HCV NS3 hel inh: 9.2; HSF-1 act: 21.5; HSF1 inhib: 7.0; Hep lipid drop: -17.6; HSP90 inh: 1.1

Results for Cn1ccnc1C1CCCCN1C(=O)c1cc(COc2ccc(F)cc2F)on1 (centres undefined) ?
HCV NS3 hel inh: 1.3; HSF-1 act: 1.0; HSF1 inhib: 6.0; Hep lipid drop: -9.0; HSP90 inh: 0.0

Results for COCCN1Cc2cccc(C(=O)NC(C)CCc3ccco3)c2C1=O (centres undefined) ?
HCV NS3 hel inh: 3.6; HSF-1 act: 3.4; HSF1 inhib: -2.5; Hep lipid drop: -15.8; HSP90 inh: -3.4

How did CC(C)C[C@@]12C(=O)N(c3cccc(Br)c3)C(=O)N1[C@H](c1ccc(F)cc1)[C@@H]1C(=O)N(C3CCCCC3)C(=O)[C@@H]12 do in these assays?
HSF-1 act: -4.9; HSF1 inhib: 5.3

What do the screens show for `Brc1ccc(C2Nc3cccc4cccc(c34)N2)o1`?
HCV NS3 hel inh: 10.8; HSF-1 act: 5.0; HSF1 inhib: -4.4; HSP90 inh: 19.0*; HSP90 confirm: 10.8; luciferase ctr: -17.6

Results for Cc1oc(-c2ccc(-c3ccccc3)cc2)nc1CN(CCO)C(C)C ?
HCV NS3 hel inh: -26.4; HSF-1 act: -37.0; HSF1 inhib: -26.3; Hep lipid drop: 5.0; HSP90 inh: 85.2*; HSP90 confirm: 93.5*; luciferase ctr: 21.0*

How did Cc1ccc(NCc2nc3ccccc3n2C)c(C)c1 do in these assays?
HCV NS3 hel inh: -6.6; HSF-1 act: 63.6*; HSF1 inhib: 32.7; Hep lipid drop: -9.2; HSP90 inh: 28.5*; HSP90 confirm: 45.1*; luciferase ctr: 39.3*

What do the screens show for `CC(c1ccccc1)N1C(=O)/C(=C/c2ccncc2)SC1=S` (centres undefined)?
HCV NS3 hel inh: -9.6; HSF-1 act: 37.8; HSF1 inhib: 8.3; Hep lipid drop: 26.5; HSP90 inh: 0.9

What do the screens show for `CC(=O)Oc1ccccc1/C=C/c1nc2ccccc2c(=O)o1`?
HCV NS3 hel inh: 18.4; HSF-1 act: 11.5; HSF1 inhib: -4.6; HSP90 inh: 31.8*; HSP90 confirm: 44.6*; luciferase ctr: -7.7

What do the screens show for `C/C(=C\c1ccccc1)C(=O)Nc1ccc(Cl)cn1`?
HCV NS3 hel inh: -6.2; HSF-1 act: 39.9; HSF1 inhib: 44.5; Hep lipid drop: 6.6; HSP90 inh: 17.8*; HSP90 confirm: 25.4*; luciferase ctr: 21.1*

What do the screens show for `Cc1cc2nc(-c3ccc[nH]c3=O)[nH]c2cc1C`?
HCV NS3 hel inh: 14.0; HSF-1 act: -3.3; HSF1 inhib: -10.2; Hep lipid drop: 21.5; HSP90 inh: 67.6*; HSP90 confirm: 79.6*; luciferase ctr: 65.4*

How did Nc1c(S(=O)(=O)c2ccccc2)c2nc3ccccc3nc2n1CCN1CCOCC1 do in these assays?
HCV NS3 hel inh: 7.1; HSF-1 act: -4.9; HSF1 inhib: -0.3; Hep lipid drop: 15.0; HSP90 inh: 3.4

What do the screens show for `Cc1cnc(NC(=O)COc2ccccc2Cl)s1`?
HCV NS3 hel inh: 2.6; HSF-1 act: -20.0; HSF1 inhib: -16.5; HSP90 inh: 58.2*; HSP90 confirm: 79.1*; luciferase ctr: 77.5*

What do the screens show for `CCOc1ccc(OCc2ccc(C(=O)N3N=C(C(F)F)CC3(O)C(F)F)o2)cc1` (centres undefined)?
HCV NS3 hel inh: -4.2; HSF-1 act: 0.6; HSF1 inhib: 1.3; Hep lipid drop: 8.1; HSP90 inh: 28.1*; HSP90 confirm: 12.9; luciferase ctr: -5.9

How did O=C(NCCNC(=O)c1cccnc1)c1ccc(Br)cc1 do in these assays?
HCV NS3 hel inh: 5.2; HSF-1 act: -15.7; HSF1 inhib: -5.7; Hep lipid drop: 31.6; HSP90 inh: -2.4

Results for Cc1ccc(-n2nnc(-c3nccn3C)n2)cc1 ?
HCV NS3 hel inh: -3.9; HSF-1 act: 4.8; HSF1 inhib: 6.2; Hep lipid drop: 12.3; HSP90 inh: 33.0*; HSP90 confirm: 49.5*; luciferase ctr: 37.4*

How did C/C(=N\NC(=O)c1ccoc1C)c1ccccc1 do in these assays?
HCV NS3 hel inh: 8.6; HSF-1 act: 35.8; HSF1 inhib: 13.4; Hep lipid drop: 1.4; HSP90 inh: 19.8*; HSP90 confirm: -2.5; luciferase ctr: -22.2

What do the screens show for `COc1ccc(CNC[C@@H](CCCCN(C)Cc2ccc(OC)cc2)N2C[C@H](c3ccccc3)N(CCc3ccc(Cl)c(Cl)c3)C(=O)C2=O)cc1`?
HCV NS3 hel inh: -57.3; HSF-1 act: -4.4; HSF1 inhib: 8.1; Hep lipid drop: -11.8; HSP90 inh: 17.5*; HSP90 confirm: 19.8*; luciferase ctr: -5.1
